Bioassay records as filed in PubChem.
Cneo AK release = Cryptococcus neoformans lysis via adenylate kinase release; C. neoformans lysis, adenylate kinase release luminescence, 4 h; normalised: neutral wells 0, clomiphene wells 100; lysis activity, % at 15 µM; hit rate 0.2% among 360,000;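 active = mean lysis activity across replicates of at least 80%, whatever share of replicates individually reach that level; inactive = mean lysis activity below 80%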
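Material – Cryptococcus neoformans yeast cells · Quantity – 5 × 10^6 yeast cells/mL · Buffer or medium – YPD medium · Compound – single dose · Timing – 4 h static compound exposure, 37 °C, read 1 h post-reagent · Signal – adenylate kinase release luminescence · Read-out basis – lysis from increased AK signal · Benchmarks – Clomiphene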
Mot1-301 SUMO = inhibitors of SUMOylation pathway: yeast Mot1-301 growth rescue; AID 2716; growth rescue, % at 18.8 µM; hit rate 1% among 320,000; S. cerevisiae Mot1-301 growth rescue, ATP luminescence, 38.5C; percent above DMSO median, 100 means doubled;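 active = every valid replicate shows activation above 250% relative to neutral control wells; inactive = the rest, any valid replicate at or below 250%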;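 also: OY570 slx delta 5 strain wells were the positive control but not used for scaling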
Statin myotox sup = suppression of simvastatin myotoxicity; C2C12 myotubes + simvastatin, ATP luminescence, 48 h; scaled: DMSO 0, geranylgeraniol control 100; rescue of ATP level, % at 7.49 µM; hit rate 0.78% among 330,000; AID 602340;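 active = mean ATP rescue above about 67%, or every replicate alone reaching that limit, limit read from the data, passing the limit was not always enough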;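 also: myotubes were challenged with 10 µM simvastatin during compound exposure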
Efflux pump inh = blocks antifungal efflux pumps in multiplex yeast assay | inhibition, % at 10 µM | hit rate 0.44% among 330,000 | S. cerevisiae Candida pump triplex, Nile Red efflux;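 active = plate passing quality check with inhibition over a set limit, or well fluorescence over plate mean plus 4 SD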;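 also: Nile Red retained in pooled yeast measured as flow cytometry median fluorescence; 0% = buffer negative control and 100% = Enniatin B positive control; higher means more Nile Red kept so more efflux inhibition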
* marks the source's active call; other numbers are inactive results; · = not tested or not shown; + = active, no number. An excerpt weighted towards active compounds, which were near 1.8% of everything screened.

SMILES	Cneo AK release	Mot1-301 SUMO	Statin myotox sup	Efflux pump inh
CCCOc1ccc(C(=O)NC(=S)N2CCN(c3ncc4c(=O)c(C(=O)O)cn(CC)c4n3)CC2)cc1	-0.5	·	2.7	·
CC(C)Cn1c(-c2ccc(Cl)cc2)cnc1SCC(=O)N1CCOCC1	1.8	306.2*	-5.4	0.2
O=C(C[C@H]1C[C@@H]2c3cc(NC(=O)c4cccnc4)ccc3O[C@@H]2[C@@H](CO)O1)NCCc1ccccc1	80.8*	·	-2.5	·
CC1=CC(C)(C)N(C(=O)CSc2nnc(C)s2)c2ccc(C)cc21	0.8	183.9	17.0	0.1
Cc1ccc(S(=O)(=O)CCC(=O)OCC(=O)c2c[nH]c3ccccc23)cc1	·	-10.4	·	-0.3
COc1cccc(S(=O)(=O)Nc2ccc3c(c2)OC[C@@H](C)NC[C@H](C)[C@@H](OC)CN(C)C3=O)c1	98.0*	·	13.3	·
C/C(=N\NC(=S)Nc1ccccc1C)C1Cc2ccccc2C(=O)O1 (stereo not given)	-0.2	-15.7	-1.5	0.0
O=C(c1cc(COc2cccc(C(F)(F)F)c2)on1)N1CCC(c2ccccc2)CC1	31.3	-2.3	·	-0.3
Cc1ccccc1NS(=O)(=O)c1ccc(OCC(=O)NCc2cccnc2)cc1	·	385.1*	·	-0.5
O=C(Nc1ccc(S(=O)(=O)Nc2nccs2)cc1)c1nn(-c2ccc(F)cc2)ccc1=O	·	9.2	-2.9	0.1
CCn1c(C)c(C(C)=O)c(N2CCCCC2)nc1=S	7.5	-7.9	79.0*	0.0
CCCNC(=O)C[C@@H]1CC[C@@H]2[C@H](COc3ccc(NC(=O)CCC)cc3C(=O)N2C)O1	110.4*	·	-33.9	·
C=CCn1c(=O)c2c(nc3n2CC(C)CN3c2cccc(OC)c2)n(C)c1=O (stereo not given)	-1.8	3.2	120.1*	-0.2
Nc1[nH]c2cc([N+](=O)[O-])ccc2c1-c1ccccn1	-0.9	187.6	5.4	0.2
O=C(CN1C(=O)CSc2ccccc21)Nc1ccccc1C(=O)N1CCOCC1	-2.8	84.8	90.2*	0.0
CS(=O)(=O)N1CCCCN2[C@H](CO)[C@H](c3ccc(C#Cc4ccccn4)cc3)[C@@H]2C1	-1.2	·	·	·
CN(c1ccc(C(=O)NCc2ccco2)cc1)S(C)(=O)=O	2.0	13.4	107.3*	0.0
O=C(C[C@H]1CC[C@H]2[C@@H](COC[C@H](O)CN2C(=O)C2CC2)O1)NCc1ccccc1Cl	47.8	·	-10.8	·
O=C(NC(=S)Nc1cccc2ncccc12)c1ccco1	0.3	346.6	·	0.1
CC(C)c1ccc(OCC(=O)NC(=S)Nc2ccc3c4c(cccc24)CC3)cc1	0.9	-16.5	-27.4	0.0
O=C(c1ccc(S(=O)(=O)Cc2ccccc2F)c([N+](=O)[O-])c1)N1CCCC1	·	-6.7	·	-0.2
CC(=O)c1cc(C#N)c(Oc2ccccc2)nc1C	1.1	-10.0	104.8*	-0.1
Cc1cccc(NC(=O)C2C3C=CC(O3)C2C(=O)O)c1C (stereo not given)	-0.8	6.1	8.0	-0.1
Cc1cccc(S(=O)(=O)N[C@@H]2CC[C@@H](CCNC(=O)CCN3CCCCC3)O[C@@H]2CO)c1	-1.3	·	-1.7	·
CC(=O)N(C)C[C@H]1Oc2ncc(C#Cc3cccnc3)cc2C(=O)N([C@@H](C)CO)C[C@H]1C	-1.8	·	11.9	·
SMILES	Cneo AK release	Mot1-301 SUMO	Statin myotox sup	Efflux pump inh
Cc1cccc(CCN(Cc2cc3cccc(C)c3[nH]c2=O)C(=O)N2CCOCC2)c1	-0.3	-8.8	0.7	-0.1
COc1ccc(C#Cc2c(-c3ccccc3)n(C)c3ccccc23)cc1	-0.2	5.8	0.7	-0.1
COCCNC(=O)C[C@H]1C=C[C@H](NS(=O)(=O)c2ccc(C)cc2)[C@@H](CO)O1	105.3*	·	-0.4	·
O=C(Nc1ccc2c(c1)OCCO2)c1cccc2nc3ccccc3nc12	-16.6	-17.9	73.9*	-0.1
COC(=O)c1ccccc1COn1c(=O)c(C)[n+]([O-])c2ccccc21	0.3	·	104.8*	0.0
O=S(=O)(Cc1ccccc1)N1CCc2ccccc21	·	13.2	·	2.7*
CCOc1cccc(C2C(C(=O)c3ccco3)=C(O)C(=O)N2Cc2ccncc2)c1 (stereo not given)	-0.7	·	121.7*	0.0
C[C@@H]1CCCCO[C@@H](CN(C)S(=O)(=O)c2ccc(F)cc2)[C@H](C)CN([C@H](C)CO)C(=O)c2cc(NS(=O)(=O)c3ccc(F)cc3)ccc2O1	-14.4	·	·	·
O=S(=O)(c1ccccc1C(F)(F)F)N1CCN(S(=O)(=O)c2ccccc2C(F)(F)F)CC1	-0.1	-6.6	112.6*	-0.1
Cc1cc(C(=O)N2CCN(Cc3ccc4c(c3)OCO4)CC2)cs1	-5.0	-11.4	91.6*	0.0
CNC[C@H]1Oc2c(NC(=O)c3nc4ccccc4s3)cccc2C(=O)N([C@H](C)CO)C[C@@H]1C	·	·	30.6	·
COCCNC(=O)CSc1ccccc1C(=O)NCC1CCCCC1	·	+	·	0.0
Cc1sc2nc(SCC(=O)NCCCO)n(-c3ccccc3)c(=O)c2c1C	-3.4	-12.2	3.3	-0.2
CCn1cc([N+](=O)[O-])c(C(=O)N2CCOCC2)n1	1.2	2.7	·	0.1
C[C@@H]1CN([C@@H](C)CO)C(=O)c2cccc(NC(=O)Nc3ccc4c(c3)OCO4)c2O[C@H]1CN(C)S(=O)(=O)c1cccs1	-1.8	·	3.5	·
COC(=O)C1=C(CSCc2ccco2)NC(=O)NC1c1cc(C)ccc1C (stereo not given)	-8.9	20.6	134.2*	0.2
O=C(CN1CCN(S(=O)(=O)c2ccc(Br)cc2)CC1)Nc1ccc2c(c1)OCCO2	1.1	2.1	144.0*	0.3
COc1ccccc1C(C)NC(=O)c1ccc(C)o1 (stereo not given)	7.5	3.8	-4.8	-0.1
C[C@@H]1CN([C@@H](C)CO)C(=O)c2cc(NC(=O)Nc3cccc4ccccc34)ccc2O[C@@H]1CN(C)C(=O)Nc1ccccc1	107.2*	·	1.9	·
Cc1cc(C)n(-c2cc(-c3ccccc3)nc(C)n2)n1	5.1	336.1*	-2.4	0.0
CCNC(=O)Nc1ccc2c(c1)C(=O)N(C)[C@@H]1CC[C@H](CC(=O)N[C@@H](C)c3ccccc3)O[C@@H]1CO2	193.2*	·	-12.1	·
COc1cccc(S(=O)(=O)Nc2ccc3c(c2)[C@@H]2C[C@H](CC(=O)N(C)C)O[C@@H](CO)[C@@H]2O3)c1	21.1	·	0.3	·
COCCNC(=O)C[C@@H]1C[C@H]2c3cc(NC(=O)C4CCC4)ccc3O[C@H]2[C@H](CO)O1	-14.5	·	-1.8	·
Cc1nnc(N2C(=O)c3cccc4cccc(c34)C2=O)s1	·	0.3	·	-0.1
CCCC12CN(C(=O)c3ccco3)CC(CCC)(CN(C(=O)c3ccco3)C1)C2=O	-1.6	-5.7	76.8*	0.1
COc1ccc(C2/C(=C(/O)c3ccccc3)C(=O)C(=O)N2CCO)cc1 (stereo not given)	-2.5	0.6	87.2*	0.1
CN1CCN(CC(=O)n2c3c(c4ccccc42)CCCC3)CC1	·	14.9	0.3	0.6
CCOC(=O)C(NC(=O)c1ccc(OC)cc1)(N1CCOCC1)C(F)(F)F (stereo not given)	1.2	-7.3	0.4	0.0
C/C(=N\NC(N)=S)C1=CCC2C3CC[C@H]4CC(O)CC[C@]4(C)C3CC[C@]12C (stereo not given in full)	3.5	348.3*	-32.6	0.1
